Values after ≈ are worked out from the molar mass of the structure shown.
Columns and labels:
[1] = biological target: Tyrosine-protein kinase JAK2 (Homo sapiens, UniProt O60674)
[2] = biological target: Tyrosine-protein kinase JAK2 (Homo sapiens, UniProt O60674, V617F)
[3] = Half life in Balb nu/nu mouse at 10 mg/kg, iv; type: ADME, organism-based; set-up: dose 10 mg/kg, route intravenous; settings: in vivo
Method in brief: (§1)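 Overnight-fasted male Nu/Nu mice, single intravenous dose in 10% Tween 80 in 5% dextrose, three mice. Saphenous vein blood taken at predose, 0.083, 0.5, 1, 6 and 24 h. Plasma obtained by centrifugation at 10,000g, 3 min, 4 °C, stored at -80 °C, then analysed by LC/MS/MS.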

[4] = Cmax in Balb nu/nu mouse at 10 mg/kg, iv; type: ADME, organism-based; set-up: dose 10 mg/kg, route intravenous; settings: in vivo
Method in brief: as §1

[5] = Half life in Balb nu/nu mouse at 10 mg/kg, po; type: ADME, organism-based; set-up: dose 10 mg/kg, route oral; settings: in vivo
Method in brief: (§2)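 Overnight-fasted male Nu/Nu mice, single oral dose in 0.5% methocel, three mice. Saphenous vein blood taken at predose, 0.083, 0.5, 1, 6 and 24 h. Plasma obtained by centrifugation at 10,000g, 3 min, 4 °C, stored at -80 °C, then analysed by LC/MS/MS.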

[6] = Volume of distribution at steady state in Balb nu/nu mouse at 10 mg/kg, iv; type: ADME, organism-based; set-up: dose 10 mg/kg, route intravenous; settings: in vivo, read-out: Vdss
Method in brief: as §1

[7] = AUC(infinity) in Balb nu/nu mouse at 10 mg/kg, po; type: ADME, organism-based; set-up: time infinity, dose 10 mg/kg, route oral; settings: plasma
Method in brief: as §2

[8] = Cmax in Balb nu/nu mouse at 10 mg/kg, po; type: ADME, organism-based; set-up: dose 10 mg/kg, route oral; settings: in vivo
Method in brief: as §2

[9] = Clearance in Balb nu/nu mouse at 10 mg/kg, iv; type: ADME, organism-based; set-up: dose 10 mg/kg, route intravenous; settings: in vivo
Method in brief: as §1

[10] = Solubility of the compound in buffer at pH7; type: physicochemical; settings: pH 7
[11] = Oral bioavailability in Balb nu/nu mouse at 10 mg/kg; type: ADME, organism-based; settings: in vivo
Method in brief: as §2

A2780 = assay: Antiproliferative activity against human A2780 cells after 72 hrs by Cell Titer-Glo assay; type: functional, cell-based; settings: A2780, 72 h
[12] = (§3) AUC(infinity) in Balb nu/nu mouse at 10 mg/kg, iv; type: ADME, organism-based, Plasma; set-up: dose 10 mg/kg, route intravenous, time infinity; settings: Balb nu/nu, plasma
Method in brief: as §1

[13] = Antiproliferative activity against human DERL7 cells after 72 hrs by Cell Titer-Glo assay; type: functional, cell-based; settings: DERL7, 72 h
Mus musculus = assay: as §3; type: ADME, organism-based, Plasma; set-up: dose 10 mg/kg, route intravenous, time infinity; settings: in vivo
Method in brief: as §1

Sequence of Tyrosine-protein kinase JAK2 (Homo sapiens, UniProt O60674, V617F) (O60674 whole entry V617F): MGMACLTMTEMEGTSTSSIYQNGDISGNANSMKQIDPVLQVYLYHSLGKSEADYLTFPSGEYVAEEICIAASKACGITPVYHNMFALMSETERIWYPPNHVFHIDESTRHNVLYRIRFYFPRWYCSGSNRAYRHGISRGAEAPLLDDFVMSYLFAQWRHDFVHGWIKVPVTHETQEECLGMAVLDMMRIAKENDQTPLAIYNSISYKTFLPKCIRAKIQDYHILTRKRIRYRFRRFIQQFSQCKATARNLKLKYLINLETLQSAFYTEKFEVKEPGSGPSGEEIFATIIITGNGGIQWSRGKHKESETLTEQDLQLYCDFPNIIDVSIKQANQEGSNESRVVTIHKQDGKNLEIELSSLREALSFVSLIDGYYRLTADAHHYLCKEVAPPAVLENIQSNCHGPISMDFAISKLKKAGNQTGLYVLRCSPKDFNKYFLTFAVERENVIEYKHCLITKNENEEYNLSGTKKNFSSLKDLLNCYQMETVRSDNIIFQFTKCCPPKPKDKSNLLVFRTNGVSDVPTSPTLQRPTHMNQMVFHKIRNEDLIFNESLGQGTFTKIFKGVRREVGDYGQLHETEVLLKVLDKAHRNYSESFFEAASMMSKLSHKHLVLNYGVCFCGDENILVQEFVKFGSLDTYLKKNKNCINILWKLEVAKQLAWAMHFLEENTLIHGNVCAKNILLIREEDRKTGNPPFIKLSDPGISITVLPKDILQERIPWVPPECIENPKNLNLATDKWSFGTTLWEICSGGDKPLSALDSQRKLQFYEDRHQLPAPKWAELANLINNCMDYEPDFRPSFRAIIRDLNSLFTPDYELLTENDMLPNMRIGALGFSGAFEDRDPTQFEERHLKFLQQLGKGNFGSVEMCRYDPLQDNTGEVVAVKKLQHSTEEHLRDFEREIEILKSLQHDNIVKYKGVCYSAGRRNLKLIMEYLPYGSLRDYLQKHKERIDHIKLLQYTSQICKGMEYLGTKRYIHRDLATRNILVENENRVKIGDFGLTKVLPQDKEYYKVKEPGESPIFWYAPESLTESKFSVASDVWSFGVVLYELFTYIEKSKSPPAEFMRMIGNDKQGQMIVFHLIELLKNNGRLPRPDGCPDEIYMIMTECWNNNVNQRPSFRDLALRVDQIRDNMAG
Sequence of Tyrosine-protein kinase JAK2 (Homo sapiens, UniProt O60674) (O60674 whole entry): as the sequence (O60674 whole entry V617F) above, with F617V counted along it

Row | IC50 [1] [µM] | IC50 [2] [µM] | SMILES | further results
1 | 0.066 | – | Cc1ccc(Cl)cc1-c1c(C(N)=O)cc(-c2ccnc(N)n2)n1C | –
2 | 1.24 | – | Cc1ccc(Cl)cc1-c1[nH]c(-c2ccncn2)cc1C(N)=O | –
3 | 0.15 | – | CC(C)c1ccc(Cl)cc1-c1[nH]c(-c2ccnc(N)n2)cc1C(N)=O | –
4 | 0.021 | 3.07 | NC(=O)c1cc(-c2ccnc(N)n2)[nH]c1-c1cc(C(F)(F)F)ccc1C(F)(F)F | –
5 | 0.114 | – | Cc1ccc(Cl)cc1-c1[nH]c(-c2ccnc(N)n2)cc1C(=O)NCCF | –
6 | 0.109 | – | CCNC(=O)c1cc(-c2ccnc(N)n2)[nH]c1-c1cc(Cl)ccc1C | –
7 | 0.053 | – | NC(=O)c1cc(-c2ccnc(N)n2)[nH]c1-c1cc(Cl)ccc1C(F)(F)F | –
8 | – | – | CCc1ccc(Cl)cc1-c1[nH]c(-c2ccnc(N)n2)cc1C(N)=O | half-life [3]: 12 min; Cmax [4]: 4.5 µM; half-life [5]: 48 min; Vd [6]: 1.8 L/kg; AUC(0-inf) [7]: 0.7 µM·h; Cmax [8]: 0.6 µM; solubility [10]: 200 µM (≈ 68.4 µg/mL); bioavailability [11]: 17%; IC50 (A2780): 2 µM; AUC (Mus musculus): 2 µM·h; IC50 [13]: 0.88 µM
9 | 3.2 | – | NC(=O)c1cc(-c2ccnc(N)n2)[nH]c1-c1ccccc1 | –
10 | 3.06 | – | Cc1ccc(Cl)cc1-c1[nH]c(-c2ccnc(N)n2)cc1C(=O)N(C)C | –
11 | – | 0.7 | NC(=O)c1cc(-c2ccnc(N)n2)[nH]c1-c1cc(Cl)ccc1Cl | IC50 (A2780): 2.46 µM; IC50 [13]: 1.66 µM
12 | – | – | Cc1ccc(Cl)cc1-c1[nH]c(-c2ccnc(N)n2)cc1C(N)=O | IC50 (A2780): 0.38 µM; IC50 [13]: 0.74 µM
13 | 0.617 | – | NC(=O)c1cc(-c2ccnc(N)n2)[nH]c1-c1cccc(Cl)c1 | –
14 | 0.035 | 0.48 | CNC(=O)c1cc(-c2ccnc(N)n2)[nH]c1-c1cc(Cl)ccc1C | IC50 (A2780): 0.98 µM; IC50 [13]: 2.07 µM
15 | 0.695 | – | Cc1ccccc1-c1[nH]c(-c2ccnc(N)n2)cc1C(N)=O | –
16 | 0.308 | – | COc1ccc(Cl)cc1-c1[nH]c(-c2ccnc(N)n2)cc1C(N)=O | –
17 | 0.394 | – | COc1ccc(CNc2nccc(-c3cc(C(N)=O)c(-c4cc(Cl)ccc4C)[nH]3)n2)cc1 | –
18 | 0.059 | – | Cc1ccc(Cl)cc1-c1[nH]c(-c2ccnc(Nc3ccc(N4CCN(C)CC4)cc3)n2)cc1C(N)=O | –
19 | 0.154 | – | Cc1ccc(Cl)cc1-c1[nH]c(-c2ccnc(N)n2)cc1C(=O)NCc1ccccc1 | –
20 | 0.615 | – | NC(=O)c1cc(-c2ccnc(N)n2)[nH]c1-c1ccccc1Cl | –
21 | 0.044 | > 3 | CNCCNC(=O)c1cc(-c2ccnc(N)n2)[nH]c1-c1cc(Cl)ccc1C | –
22 | 0.057 | – | Cc1ccc(Cl)cc1-c1[nH]c(-c2ccnc(N)n2)cc1C(=O)NCCO | –
23 | 0.384 | – | Cc1ccc(Cl)cc1-c1[nH]c(-c2ccnc(N)n2)cc1C(=O)NCC(C)C | –
24 | 0.247 | – | Cc1ccc(Cl)cc1-c1[nH]c(-c2ccnc(N)n2)cc1C(=O)Nc1ccccc1 | –
25 | 0.046 | > 3 | Cc1ccc(Cl)cc1-c1[nH]c(-c2ccnc(N)n2)cc1C(=O)NC1CCN(C)CC1 | –
26 | 0.022 | 0.25 | Cc1ccc(Cl)cc1-c1c(C(N)=O)cc(-c2ccnc(Nc3ccc(N4CCN(C)CC4)cc3)n2)n1C | –
27 | 0.024 | 1.1 | NC(=O)c1cc(-c2ccnc(N)n2)[nH]c1-c1cc(OC(F)(F)F)ccc1Cl | –

Row | SMILES | IC50 [1] [µM] | IC50 [2] [µM] | further results
28 | CCc1ccc(C(F)(F)F)cc1-c1[nH]c(-c2ccnc(N)n2)cc1C(N)=O | – | 0.32 | half-life [3]: 60 min; Cmax [4]: 38.9 µM; half-life [5]: 108 min; Vd [6]: 0.6 L/kg; AUC(0-inf) [7]: 4.6 µM·h; Cmax [8]: 4.4 µM; clearance [9]: 21.6 mL/min/kg; solubility [10]: 182 µM (≈ 68.3 µg/mL); bioavailability [11]: 24%; IC50 (A2780): 2.21 µM; AUC(0-inf) [12]: 20.7 µM·h; IC50 [13]: 1.47 µM
29 | Cc1ccc(C(F)(F)F)cc1-c1[nH]c(-c2ccnc(N)n2)cc1C(N)=O | 0.01 | 0.76 | IC50 (A2780): 0.44 µM; IC50 [13]: 0.64 µM

Source: ChEMBL document CHEMBL3352511, “Pyrrole-3-carboxamides as potent and selective JAK2 inhibitors” (Bioorg Med Chem, 2014)
